Results as given in ChEMBL document CHEMBL2396601, “Synthesis and antiprotozoal activity of dicationic m-terphenyl and 1,3-dipyridylbenzene derivatives” (J Med Chem, 2013).
Calls of active or inactive are those of the source. The calls are words filed in the database; no cut-off is given here.

How the values were obtained:
[1] = system: Trypanosoma brucei rhodesiense; assay: Antiprotozoal activity against Trypanosoma brucei rhodesiense STIB900 infected in NMRI mouse assessed as reduction of parasitemia relapse at 5 mg/kg, ip qd for 4 days; format: functional, organism-based; design: dose 5 mg/kg
How it was run: (§1)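 Mouse model of acute (early) stage HAT with T. b. rhodesiense STIB900, groups of 4 mice. Amidines dosed intraperitoneally, 4 daily doses of 5 mg/kg or single doses; prodrugs dosed orally, 4 daily doses of 25 mg/kg. Cure means survival to 60 days after infection with no parasitemia relapse. Mean survival days counts all mice, with cured mice scored as >60 days.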

[2] = Selectivity index, ratio of IC50 for rat L6 cells to IC50 for Plasmodium falciparum K1; format: toxicity, cell-based; settings: L6 cells, read-out: Ratio IC50
How it was run: (§2)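 Selectivity index is IC50 against L6 rat myoblast cells divided by IC50 against the named parasite.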

[3] = system: Trypanosoma brucei rhodesiense; assay: Antiprotozoal activity against Trypanosoma brucei rhodesiense STIB900 after 72 hrs by Alamar Blue assay; format: functional, organism-based; settings: Trypanosoma brucei, STIB900, 72 h
How it was run: (§3)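 Uses T. b. rhodesiense STIB900, T. cruzi Tulahuen C2C4 LacZ intracellular amastigotes, or L6 rat myoblasts depending on line.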

[4] = system: L6; assay: Cytotoxicity against rat L6 cells after 72 hrs by Alamar Blue assay; format: cell-based; settings: L6, 72 h; how it was run: as §3
[5] = system: Trypanosoma brucei rhodesiense; assay: Antiprotozoal activity against Trypanosoma brucei rhodesiense STIB900 infected in NMRI mouse assessed as host mean survival days at 5 mg/kg, ip; format: functional; settings: route intraperitoneal
How it was run: (§4)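 Acute-stage HAT mouse model infected with STIB900. Cure means survival to 60 days after infection with no parasitemia relapse. Mean survival days are counted from infection and use every mouse: relapsed mice, plus cured mice entered as >60 days.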

[6] = Selectivity index, ratio of IC50 for rat L6 cells to IC50 for Trypanosoma cruzi Tulahuen C2C4; format: toxicity, cell-based; settings: read-out: Ratio IC50; how it was run: as §2
[7] = system: Trypanosoma cruzi; assay: Antiprotozoal activity against intracellular amastigote form of Trypanosoma cruzi Tulahuen C2C4 expressing LacZ infected in rat L6 cells after 48 hrs; format: functional, organism-based; settings: Tulahuen C2C4, L6, 48 h; how it was run: as §3
[8] = system: Trypanosoma brucei rhodesiense; assay: Antiprotozoal activity against Trypanosoma brucei rhodesiense STIB900 infected in NMRI mouse assessed as host mean survival days at 5 mg/kg, ip qd for 4 days; format: functional; settings: route intraperitoneal; how it was run: as §4
[9] = Selectivity index, ratio of IC50 for rat L6 cells to IC50 for Trypanosoma brucei rhodesiense STIB900; format: toxicity, cell-based; settings: L6 cells, read-out: Ratio IC50; how it was run: as §2
[10] = system: Trypanosoma brucei rhodesiense; assay: Antiprotozoal activity against Trypanosoma brucei rhodesiense STIB900 infected in NMRI mouse assessed as reduction of parasitemia relapse at 5 mg/kg, ip; format: functional, organism-based; design: dose 5 mg/kg; how it was run: as §1
[11] = system: Plasmodium falciparum; assay: Antiprotozoal activity against chloroquine-resistant Plasmodium falciparum K1 after 48 hrs by [3H]-hypoxanthine incorporation assay; format: functional, organism-based; settings: Plasmodium falciparum, K1
[12] = system: Leishmania donovani; assay: Antiprotozoal activity against Leishmania donovani promastigotes infected in BALB/c mouse assessed as inhibition of liver parasitemia at 30 mg/kg, ip qd for 5 days; format: functional; settings: 120 h, route intraperitoneal
How it was run: (§5)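 L. donovani-infected BALB/c mice dosed daily for 5 days, 30 mg/kg ip or 10 mg/kg orally, depending on line.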

[13] = system: Leishmania amazonensis; assay: Antiprotozoal activity against intracellular amastigote form of Leishmania amazonensis infected in CD1 mouse macrophages after 72 hrs by […]; format: functional, organism-based
[14] = Selectivity index, ratio of IC50 for rat L6 cells to IC50 for Leishmania amazonensis; format: toxicity, cell-based; settings: read-out: Ratio IC50; how it was run: as §2
[15] = system: Mus musculus; assay: Toxicity in BALB/c mouse assessed as mortality at 30 mg/kg, ip qd for 5 days; format: organism-based; design: dose 30 mg/kg, route intraperitoneal; settings: in vivo, 120 h
[16] = system: Leishmania donovani; assay: Antiprotozoal activity against Leishmania donovani promastigotes infected in BALB/c mouse assessed as inhibition of liver parasitemia at 10 mg/kg, po qd for 5 days; format: functional; settings: 120 h; how it was run: as §5
[17] = system: Trypanosoma brucei rhodesiense; assay: Antiprotozoal activity against Trypanosoma brucei rhodesiense STIB900 infected in NMRI mouse assessed as reduction of parasitemia relapse at 10 mg/kg, ip; format: functional, organism-based; design: dose 10 mg/kg; how it was run: as §1
[18] = system: Trypanosoma brucei rhodesiense; assay: Antiprotozoal activity against Trypanosoma brucei rhodesiense STIB900 infected in NMRI mouse assessed as host mean survival days at 10 mg/kg, ip; format: functional; settings: route intraperitoneal; how it was run: as §4

SMILES: Cl.Cl.N=C(N)c1ccc(-c2cccc(-c3ccc(C(=N)N)nc3)c2)cn1
- Activity [1]: Active
- selectivity ratio [2]: 1480
- IC50 [3]: 6 nM
- IC50 [4]: 22300 nM
- MSD [5]: >60 days
- selectivity ratio [6]: < 1
- IC50 [7]: 43400 nM
- MSD [8]: >60 days
- selectivity ratio [9]: 3720
- Activity [10]: Active
- IC50 [11]: 15 nM

SMILES: Cl.Cl.Cl.N=C(Nc1ccc(-c2cc(Cl)cc(-c3cccc(NC(=N)c4ccccn4)c3)c2)cc1)c1ccccn1
- selectivity ratio [2]: 12
- IC50 [3]: 109 nM
- IC50 [4]: 2640 nM
- inhibition in vivo at 30 mg/kg [12]: 23%
- IC50 [13]: 211 nM
- selectivity ratio [6]: 2
- IC50 [7]: 1540 nM
- selectivity ratio [9]: 24
- selectivity ratio [14]: 13
- Activity [15]: Non-toxic
- IC50 [11]: 219 nM

SMILES: CCCCCCCCCCCCCCCCOP(=O)([O-])OCC[N+](C)(C)C [MILTEFOSINE]
- inhibition in vivo at 10 mg/kg [16]: 96%

SMILES: Cl.Cl.N=C(N)c1ccc(-c2cccc(-c3ccc(C(=N)N)cc3)c2)cc1
- Activity [1]: Active
- selectivity ratio [2]: 1280
- IC50 [3]: 4 nM
- IC50 [4]: 31200 nM
- selectivity ratio [6]: < 1
- IC50 [7]: 71600 nM
- MSD [8]: >60 days
- selectivity ratio [9]: 8490
- Activity [17]: Active
- IC50 [11]: 24 nM
- MSD [18]: >60 days
